In ChEMBL document CHEMBL1649175, “Lack of a clinically important effect of moderate hepatic insufficiency and severe renal insufficiency on raltegravir pharmacokinetics” (Antimicrob Agents Chemother, 2009):

Experiments:
[1] = Primary phase half life in patient with severe renal insufficiency at 400 mg, po administered as single dose; type: ADME, organism-based; conditions: human, in vivo
Method in brief: (§1)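 Single 400-mg oral raltegravir dose, fasted (stated for study II); patients and matched healthy controls. Plasma sampled at 0–72 h (to 96 h in hepatic study only), quantified by validated reverse-phase HPLC-MS/MS (LLOQ 2 ng/ml), converted to nM (MW 444.4). Profiles fit biexponentially (Gauss-Newton, Levenberg-Hartley; weighting 1/predicted concentration²); each phase t1/2 = ln(2)/rate constant.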

[2] = AUC (0 to infinity) in patient with severe renal insufficiency at 400 mg, po administered as single dose; type: ADME, organism-based; set-up: dose 400 mg, route oral, time infinity; conditions: human, plasma
Method in brief: (§2)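 Single 400-mg oral dose given fasted (fasting stated for the renal study). Assay: validated reverse-phase HPLC-MS/MS, LLOQ 2 ng/ml, range 2 to 1,000 ng/ml. AUC0-∞ = AUC0-last by linear/log trapezoid plus extrapolation. Cmax is read from the data. C12 is the nominal 12-h concentration. Values converted to nM (MW 444.4).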

[3] = Primary phase half life in healthy human at 400 mg, po administered as single dose; type: ADME, organism-based; conditions: in vivo; method in brief: as §1
[4] = Plasma concentration in patient with severe renal insufficiency at 400 mg, po administered as single dose measured at 12 hrs post dose; type: ADME, organism-based; conditions: human, read-out: Activity; method in brief: as §2
[5] = Terminal half life in healthy human at 400 mg, po administered as single dose; type: ADME, organism-based; conditions: in vivo; method in brief: as §1
[6] = Plasma concentration in patient with hepatic insufficiency at 400 mg, po administered as single dose measured at 12 hrs post dose; type: ADME, organism-based; conditions: human, read-out: Activity; method in brief: as §2
[7] = Plasma concentration in healthy human at 400 mg, po administered as single dose measured at 12 hrs post dose; type: ADME, organism-based; conditions: read-out: Activity; method in brief: as §2
[8] = tested on: Homo sapiens; test: Ratio of Cmax in patient with severe renal insufficiency to Cmax in healthy human at 400 mg, po administered as single dose; type: ADME, organism-based; conditions: in vivo
Method in brief: (§3)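 Single 400-mg oral raltegravir dose to patients (moderate hepatic or severe renal insufficiency) and matched healthy controls; plasma raltegravir measured by HPLC-MS/MS. Cmax read by inspection, ln-transformed. Geometric mean ratio (patient/healthy) with 90% CI from ANCOVA least-squares means: population and sex fixed effects, age and BMI covariates.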

[9] = tested on: Homo sapiens; test: Toxicity in human assessed as headache at 400 mg, po administered as single dose; type: organism-based; conditions: in vivo
Method in brief: (§4)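 Safety assessed throughout each study by clinical and laboratory evaluations after a single 400-mg oral dose. Relatedness of adverse experiences to the drug was judged by the investigator.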

[10] = Renal clearance in patient with severe renal insufficiency at 400 mg, po administered as single dose; type: ADME, organism-based, Kidney; conditions: human, in vivo, read-out: CL_renal
Method in brief: (§5)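 Renal study, 10 patients plus 10 matched controls. Urine collected predose and at 0–4, 4–8, 8–12 and 12–24 h after a fasted 400-mg oral dose. Urine diluted and injected directly for HPLC-MS/MS (LLOQ 0.25 µg/ml, range 0.25–25 µg/ml). fe = total amount excreted unchanged ÷ dose × 100%. CLR = […] ÷ plasma AUC0-24.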

[11] = Terminal half life in patient with hepatic insufficiency at 400 mg, po administered as single dose; type: ADME, organism-based; conditions: human, in vivo; method in brief: as §1
[12] = tested on: Homo sapiens; test: Ratio of plasma concentration in patient with hepatic insufficiency to plasma concentration in healthy human at 400 mg, po administered as single dose; type: ADME, organism-based; conditions: in vivo
Method in brief: (§6)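 Geometric mean ratio, patients/matched healthy controls, for AUC0-∞, Cmax and C12 after a single 400-mg oral dose. Data are natural-log transformed. 90% CIs come from ANCOVA least-squares means, with population and sex as fixed effects and age and BMI as covariates, then exponentiated. n = 8 per group.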

[13] = tested on: Homo sapiens; test: Ratio of plasma concentration in patient with hepatic insufficiency to plasma concentration in healthy human at 400 mg, po administered as single dose measured at 12 hrs post dose; type: ADME, organism-based; conditions: in vivo; method in brief: as §6
[14] = Primary phase half life in patient with hepatic insufficiency at 400 mg, po administered as single dose; type: ADME, organism-based; conditions: human, in vivo; method in brief: as §1
[15] = Cmax in patient with severe renal insufficiency at 400 mg, po administered as single dose; type: ADME, organism-based; set-up: dose 400 mg, route oral; conditions: human, in vivo; method in brief: as §2
[16] = tested on: Homo sapiens; test: Ratio of Cmax in patient with hepatic insufficiency to Cmax in healthy human at 400 mg, po administered as single dose; type: ADME, organism-based; conditions: in vivo; method in brief: as §3
[17] = tested on: Homo sapiens; test: Drug level in patient with severe renal insufficiency assessed as recovery of unchanged drug at 400 mg, po administered as single dose; type: ADME, organism-based; conditions: in vivo; method in brief: as §5
[18] = Tmax in patient with hepatic insufficiency at 400 mg, po administered as single dose; type: ADME, organism-based; conditions: human, in vivo
Method in brief: (§7)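 Tmax is taken by inspection of the plasma concentration data, using nominal sampling times. Single 400-mg oral dose; plasma sampled from 0 to 72 h, or to 96 h in the hepatic study. Raltegravir is measured by validated reverse-phase HPLC-MS/MS (LLOQ 2 ng/ml).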

[19] = Renal clearance in healthy human at 400 mg, po administered as single dose; type: ADME, organism-based, Kidney; conditions: in vivo, read-out: CL_renal; method in brief: as §5
[20] = tested on: Homo sapiens; test: Toxicity in human assessed as mouth ulceration at 400 mg, po administered as single dose; type: organism-based; conditions: in vivo; method in brief: as §4
[21] = Cmax in healthy human at 400 mg, po administered as single dose; type: ADME, organism-based; set-up: dose 400 mg, route oral; conditions: in vivo; method in brief: as §2
[22] = Terminal half life in patient with severe renal insufficiency at 400 mg, po administered as single dose; type: ADME, organism-based; conditions: human, in vivo; method in brief: as §1
[23] = AUC (0 to infinity) in patient with hepatic insufficiency at 400 mg, po administered as single dose; type: ADME, organism-based; set-up: dose 400 mg, route oral, time infinity; conditions: human, plasma; method in brief: as §2
[24] = AUC (0 to infinity) in healthy human at 400 mg, po administered as single dose; type: ADME, organism-based; set-up: dose 400 mg, route oral, time infinity; conditions: plasma; method in brief: as §2
[25] = Tmax in patient with severe renal insufficiency at 400 mg, po administered as single dose; type: ADME, organism-based; conditions: human, in vivo; method in brief: as §7
[26] = Cmax in patient with hepatic insufficiency at 400 mg, po administered as single dose; type: ADME, organism-based; set-up: dose 400 mg, route oral; conditions: human, in vivo; method in brief: as §2

half-life [1]: 1.38 h
AUC(0-inf) [2]: 16.8 µM·h
half-life [3]: 1.1 h
concentration at 12 h [4]: 135 nM
half-life [5]: 9.3 h
concentration at 12 h [6]: 143 nM
concentration at 12 h [7]: 106 nM
Cmax (Ratio) [8]: 0.68
CL renal [10]: 2.7 mL/min
half-life [11]: 7 h
Activity [12]: 1.26 nM
Activity [13]: 1.26 nM
half-life [14]: 1.49 h
Cmax [15]: 3850 nM
Cmax (Ratio) [16]: 0.63
fold change (FC) [17]: 0.5
Tmax [18]: 2.5 h
CL renal [19]: 31.5 mL/min
Cmax [21]: 5680 nM
half-life [22]: 17.2 h
AUC(0-inf) [23]: 17.7 µM·h
AUC(0-inf) [24]: 19.7 µM·h
Tmax [25]: 3.5 h
Cmax [26]: 4410 nM
SMILES: Cc1nnc(C(=O)NC(C)(C)c2nc(C(=O)NCc3ccc(F)cc3)c(O)c(=O)n2C)o1 [RALTEGRAVIR]
Activity [9]: Toxic
Activity [20]: Toxic
